Screening results (PubChem)
OXTR potentiate: human OXTR potentiation; P30559; CHO-OTR cells, Fluo-8 calcium fluorescence, potentiator mode; 0% = oxytocin EC15, 100% = EC100; activation, % at 3 µM; hit rate 0.061% among 320,000;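 active = activation above that plate's cutoff, the mean activation of tested compounds plus 3 SD, cut at about 6.6% in these data, passing the limit was not always enough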;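 note: 100% uses oxytocin at 75 nM as the full agonist control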
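test system = CHO-OTR cells, human receptor | compound = single-point 3.0 µM | schedule = 6 min compound pre-incubation at room temperature, 100 s kinetic read | signal = Fluo-8 no-wash calcium dye fluorescence, excitation 470-495 nm, emission 515-575 nm | repeats = single well per compound, singlicate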
V1aR counter: activates human V1a receptor in oxytocin agonist counter-screen; activation, % at 3 µM; P37288; hit rate 0.25% among 320,000; CHO-V1R cells, Fluo-8 calcium fluorescence, agonist mode; 0% DMSO, 100% 3 nM vasopressin;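 active = activation above the mean activation of all tested compounds plus 3 SD, per screening run, cut at about 20% in these data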;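 note: signal is peak over basal fluorescence ratio across a 100 second FLIPR read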
OX1R antag-1: blocks the human orexin 1 receptor; O43613; inhibition, % at 5 µM; AID 434989; hit rate 0.43% among 330,000; CHO/OX1R cells, Fluo-8 calcium fluorescence, orexin A;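 active = inhibition above its plate's threshold, mean inhibition of all tested compounds on the plate plus 3 SD, cut at about 37% in these data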;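 note: 0% = orexin A challenge wells and 100% = SB-334867-A antagonist wells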
Target sequence (O43613 whole entry, looked up): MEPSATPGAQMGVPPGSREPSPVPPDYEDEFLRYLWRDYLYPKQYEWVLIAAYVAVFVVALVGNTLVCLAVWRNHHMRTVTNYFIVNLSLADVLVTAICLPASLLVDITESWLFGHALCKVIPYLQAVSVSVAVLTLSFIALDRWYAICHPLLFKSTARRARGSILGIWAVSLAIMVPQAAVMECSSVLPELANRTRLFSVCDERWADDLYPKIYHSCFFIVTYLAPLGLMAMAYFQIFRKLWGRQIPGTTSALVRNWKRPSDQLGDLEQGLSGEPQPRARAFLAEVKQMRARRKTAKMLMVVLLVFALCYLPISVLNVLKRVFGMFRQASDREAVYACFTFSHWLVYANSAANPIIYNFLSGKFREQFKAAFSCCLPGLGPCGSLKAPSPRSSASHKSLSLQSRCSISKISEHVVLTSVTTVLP
OXTR agonist: human OXTR agonism. activation, % at 3 µM. CHO-OTR cells, Fluo-8 calcium fluorescence; normalized: DMSO 0%, oxytocin 100%. P30559. hit rate 0.32% among 320,000;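 active = activation above the mean of all tested compounds plus 3 SD, cutoff set per screening run, cut at about 20% in these data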;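 note: peak over basal fluorescence ratio from a 100 s FLIPR kinetic read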
OX1R antag-2: blocks the human orexin 1 receptor | O43613 | OX1R-expressing cells, FRET antagonist read-out | inhibition, % at 6.6 µM | hit rate 1.8% among 330,000; in the data active = inhibition mostly above about 38%, no sharp cut-off; inactive = mostly below about 40%;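 note: 0% = agonist challenge alone and 100% = reference antagonist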
CHO parental Ca: signal in parental CHO cells, OX1R antagonist counter-screen; parental CHO-K1, ATP-induced calcium, Fluo-8 fluorescence; inhibition, % at 5.6 µM; hit rate 0.63% among 330,000; AID 463079;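 active = inhibition above that plate's mean sample inhibition plus 3 SD, cut at about 26% in these data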;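 note: 0% = ATP-challenged DMSO wells and 100% = DMSO wells without ATP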
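Test system: untransfected parental CHO cell line; also added: ATP stimulus; dosing: 5.6 µM, single dose; signal: calcium-sensitive Fluo-8 fluorescence; measure: percent inhibition of ATP-evoked calcium rise, normalized to controls; benchmarks: low control ATP plus DMSO, high control DMSO only; replication: one well per compound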
* hit, by the source's call. Hits are enriched below; roughly 2.7% of the tested compounds scored in any of these assays.

SMILES	OXTR potentiate	V1aR counter	OX1R antag-1	OXTR agonist	OX1R antag-2	CHO parental Ca
Cc1ccc(S(=O)(=O)N2CCC[C@H]2C(=O)Nc2ccccc2Cl)cc1	-3	0	28	-2	61*	-16
C/C(=N\Nc1ccc([N+](=O)[O-])cc1)c1cc2ccccc2o1	-10	7	55*	4	55*	41*
COc1ccccc1NC(=O)c1ccc(Cl)c(S(=O)(=O)NCc2ccco2)c1	0	0	11	-2	27	-15
Cc1cccc(OCC(=O)Nc2nc3ccc([N+](=O)[O-])cc3s2)c1	-8	6	27	8	41*	-8
O=C1c2ccccc2CN1Cc1ccccc1	-4	0	-12	-1	16	-3
CC(=O)N/C(=C/c1ccc([N+](=O)[O-])cc1)C(=O)O	-6	1	-8	1	33	-6
NC(=S)NN=C(Cc1ccccc1)Cc1ccccc1	-13	0	-10	-2	17	-14
O=C(CSc1cccc[n+]1[O-])Nc1ccc([N+](=O)[O-])cc1Cl	-20	0	-14	0	65*	-6
Cc1nc2ccccc2cc1OCc1ccc(Cl)cc1	-8	5	0	10	41*	50*
COc1ccc([C@H]2CC(=O)C=C(c3cccc(C(C)C)c3)C2)cc1OC	-6	3	48*	2	6	24
CNS(=O)(=O)c1cc(S(=O)(=O)NC)c2cccc3c2c1NC3=O	-11	1	-5	0	66*	7
Cc1cccc(C)c1NC(=O)CNC(=O)CCCN1C(=O)c2cccc3cccc(c23)C1=O	6	0	-34	-2	18	-26
COc1ccc(C(N)c2nccc3cc(OC)c(OC)cc23)cc1OC (centres undefined)	-6	0	-41	0	73*	-14
O=C(CNC(=O)c1ccc([N+](=O)[O-])cc1)c1ccccc1	-6	0	6	-1	47*	2
O=C(N/N=C/c1ccc([N+](=O)[O-])cc1)c1cccnc1	-15	2	-18	0	72*	2
COc1ccc(N2C(=O)CC(Nc3ccc(N4CCOCC4)cc3)C2=O)c(OC)c1 (centres undefined)	-9	0	-7	0	42	6
O=C(Nc1cccnc1)C1CCCN(S(=O)(=O)c2cccc3nsnc23)C1 (centres undefined)	-5	0	-19	0	58*	15
CCOC(=O)Cn1c(COc2ccccc2OC)[n+](C)c2ccccc21	3	-2	-18	0	6	-8
COc1cn(-c2ccccc2)nc1C(=O)Nc1ccc(C)cc1	-9	-1	-18	-1	28	-25
Cc1cc(SCC(=O)N/N=C/c2ccc(O)c(O)c2)nc2ccccc12	-9	5	-4	2	17	-4
O=C(c1cc(COc2ccc(F)cc2Cl)on1)N1CCC(OCc2cccnc2)CC1	-12	10	45*	13	57	61*
CN1c2ccccc2C(C)(C)C12C=Cc1cc(O)ccc1O2 (centres undefined)	-6	2	22	2	29	56*
Nc1nc2c(s1)CCc1c-2cnn1-c1ccccc1	-15	-1	5	-1	61*	-16
OC[C@H]1O[C@@H](O[C@@H]2[C@@H](CO)O[C@@](O)(CO)[C@H]2O)[C@H](O)[C@@H](O)[C@H]1O	-4	1	3	0	6	-2
S=C(NCCc1ccccc1)Nc1cccc2cnccc12	-33	8	26	12	44	52*
SMILES	OXTR potentiate	V1aR counter	OX1R antag-1	OXTR agonist	OX1R antag-2	CHO parental Ca
Cc1ccc(C(=O)NCc2ccccn2)cc1S(=O)(=O)N1CCOCC1	-8	1	-16	0	0	-5
C/C(=N\NC(=O)CN1CCN(Cc2ccccc2)CC1)c1ccncc1	-6	-1	-12	-1	5	-2
Cn1nccc1C(=O)NC1CCCc2c1cnn2-c1ccc(C(C)(C)C)cc1 (centres undefined)	-11	12	22	5	49*	56*
C(=N\NC1=Nc2cccc3cccc1c23)/c1ccccc1	-3	-1	-23	-2	54	-23
C=CCN1N=C(c2ccc(NC(=O)c3ccccc3)cc2)CSC1=O	-3	2	-9	-1	9	47*
Cn1nnnc1SCC(=O)Nc1cc(C(F)(F)F)ccc1N1CCOCC1	-2	0	-18	0	12	-15
O=C(O)c1cccc(Nc2ccc([N+](=O)[O-])c3nonc23)c1	-3	1	-25	2	34*	-2
CC(Sc1ccccc1)C(=O)N1CCN(S(=O)(=O)c2ccccc2C(F)(F)F)CC1 (centres undefined)	0	2	-19	0	4	-4
Cc1c(C(=O)NCc2ccc3c(c2)OCO3)oc2ccccc12	-1	-1	-3	-1	45*	-9
COc1cccc(/C=N/NC(=O)Cn2cnc3c2c(=O)n(C)c(=O)n3C)c1	-5	0	-18	1	4	-4
CCOc1ncccc1C(=O)OC(C)C(=O)Nc1ccc(N2CCOCC2)cc1 (centres undefined)	2	1	-25	0	0	4
CCC(CC)NC(=O)Nc1ccc(F)cc1F	9	1	-4	0	3	-3
CSc1oc(-c2ccccc2)nc1S(=O)(=O)c1ccc(C)cc1	-4	0	-26	-1	16	29*
CN(Cc1ccccc1)C(=O)CSc1nc2ccccc2c(=O)n1Cc1ccco1	-4	0	14	0	34*	-24
O=C(O)CCCCCCCCCCP(=O)(c1ccccc1)c1ccccc1	-3	0	-13	1	15	-10
c1ccc2[nH]c(CSc3nc4ccccc4s3)nc2c1	-17	7	8	6	72*	-21
COc1ccc(CN2CC(C(=O)NCCCN3CCCC(C)C3)CC2=O)cc1 (centres undefined)	2	1	-23	1	16	-2
COc1ccc(C=C2C(=O)OC(C)(C)OC2=O)cc1OC	-8	0	-15	1	9	-13
Cc1ccc(N2C(=O)c3cccc4c([N+](=O)[O-])ccc(c34)C2=O)c2cccnc12	4	0	15	0	18	-16
O=C(COC(=O)c1cccnc1Nc1ccccc1F)NCCN1C(=O)CSC1=O	-3	0	15	0	55*	-14
